Data set [1] concerns the target T1, Tyrosyl-DNA phosphodiesterase 1 (Homo sapiens, UniProt Q9NUW8). The data set can be described thus: Inhibition of recombinant Tdp1 (unknown origin) using 5'-(5,6 FAM-aac gtc agg gtc ttc c-BHQ1)-3' as substrate measured every 55 secs for 8 mins by fluorimetric assay.
Data set [2] relates to A549. The experiment in a line: Potentiation of topotecan-induced cytotoxicity against human A549 cells assessed as topotecan CC50 at 1 uM after 72 hrs by MTT assay (reference value: 111 +/- 27 nM). To be noted: A549, 72 h. The class given is functional.
In data set [3] the test system is Tdp1. The experiment in a line: Selectivity index, ratio of CC50 for HEK293 cells to IC50 for recombinant Tdp1 (unknown origin) using 5'-(5,6 FAM-aac gtc agg gtc ttc c-BHQ1)-3' as substrate. The class given is toxicity. To be noted: human, HEK293 cells (CC50) and recombinant Tdp1 (IC50), probe 5'-(5,6 FAM-aac gtc agg gtc ttc c-BHQ1)-3'.
The nature of data set [4]: Cytotoxicity against human A549 cells after 72 hrs by MTT assay. The class given is cell-based. The gist of the method: (§1)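 Cells seeded at ~2000 per well and grown 24 h at 37 °C, 5% CO2 in IMDM with 10% FBS plus penicillin/streptomycin. Then exposed to the compound (1 to 100 µM) for 72 h. Viability read by MTT as A570 versus DMSO control. CC50 interpolated from the dose-response curve. Mean ± SD of triplicates.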
(Tetrazolium dyes change colour on reduction, which living cells bring about.)

The nature of data set [5]: Cytotoxicity against HEK293 cells after 72 hrs by MTT assay. It counts as cell-based. To be noted: human. Put shortly:
as §1

The subject of data set [6] is Tdp1. The experiment in a line: Selectivity index, ratio of CC50 for human A549 cells to IC50 for recombinant Tdp1 (unknown origin) using 5'-(5,6 FAM-aac gtc agg gtc ttc c-BHQ1)-3' as substrate. The class given is toxicity. To be noted: A549 cells (CC50) and recombinant Tdp1 (IC50), probe 5'-(5,6 FAM-aac gtc agg gtc ttc c-BHQ1)-3'.
The target of data set [7] is T1, Tyrosyl-DNA phosphodiesterase 1. The experiment in a line: Inhibition of recombinant Tdp1 (unknown origin) using 5'-([32P]-aac gtc agg gtc ttc c-tyrosine)-3' as substrate measured after 5 mins by electrophoresis method.
The target is the same in data set [8]. The experiment in a line: Inhibition of recombinant Tdp1 (unknown origin) using 5'-([32P]-aac gtc agg gtc ttc c-BHQ1)-3' as substrate measured after 20 mins by electrophoresis method.
Data set [9] relates to A549. The experiment in a line: Potentiation of topotecan-induced cytotoxicity against human A549 cells assessed as fold reduction in topotecan CC50 at 1 uM after 72 hrs by MTT assay relative to topotecan alone. The class given is functional. Put shortly:
(§2)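 A-549 or HEK-293 cells (~2000/well) preincubated 24 h at 37 °C in IMDM with 10% FBS, penicillin/streptomycin, 5% CO2. Then treated with varied topotecan concentrations with or without inhibitor at 1 µM for 72 h. Viability read by MTT (A570) against DMSO control. Topotecan CC50 interpolated from dose-response curves, mean ± SD of triplicates.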

Another data set deals with HEK293. The experiment in a line: Potentiation of topotecan-induced cytotoxicity against HEK293 cells assessed as fold reduction in topotecan CC50 at 1 uM after 72 hrs by MTT assay relative to topotecan alone. Particulars: human, hek293, 72 h. The class given is cell-based. The gist of the method: as §2

pIC50: −log10 of the molar value.

T1 sequence (Q9NUW8 whole entry): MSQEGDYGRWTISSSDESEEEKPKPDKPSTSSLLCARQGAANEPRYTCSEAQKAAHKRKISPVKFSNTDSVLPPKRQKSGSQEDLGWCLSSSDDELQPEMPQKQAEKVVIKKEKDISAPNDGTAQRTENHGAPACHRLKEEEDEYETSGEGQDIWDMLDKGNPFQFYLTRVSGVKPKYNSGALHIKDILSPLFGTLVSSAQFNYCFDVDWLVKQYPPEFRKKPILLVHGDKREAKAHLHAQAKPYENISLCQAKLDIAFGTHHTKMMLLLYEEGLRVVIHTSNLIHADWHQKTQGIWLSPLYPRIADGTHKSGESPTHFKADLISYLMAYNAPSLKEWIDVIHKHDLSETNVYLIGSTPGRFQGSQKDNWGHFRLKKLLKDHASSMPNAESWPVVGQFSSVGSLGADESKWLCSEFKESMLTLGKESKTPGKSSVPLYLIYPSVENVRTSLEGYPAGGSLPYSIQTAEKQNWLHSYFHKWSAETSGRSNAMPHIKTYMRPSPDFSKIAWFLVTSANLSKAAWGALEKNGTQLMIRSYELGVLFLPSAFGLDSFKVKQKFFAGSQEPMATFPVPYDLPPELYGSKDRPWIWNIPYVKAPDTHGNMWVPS

The pIC50 is −log10 of the IC50, conventionally taken in molar units. For the molecule `COc1ccccc1/C=C1\Oc2c(C)c(O)c3c(c2C1=O)OC1=CC(O)=C(C(C)=O)C(=O)[C@@]13C`, the pIC50 in data set [1] is 6.41.
As a reminder, the CC50 is the concentration giving 50% cytotoxicity. `CC(=O)C1=C(O)C=C2Oc3c4c(c(C)c(O)c3[C@@]2(C)C1=O)O/C(=C\c1ccc(Br)cc1)C4=O`: the CC50 in the data set with A549 [2] turned out to be 0.162 µM. The selectivity ratio amounted to 97.3 in the data set with Tdp1 [3] and 66.7 in the data set on Tdp1 [6]. Further, the CC50 at 72 h in data set [4] was found to be 10 µM; in data set [5], 14.6 µM.
Take `CC(=O)C1=C(O)C=C2Oc3c4c(c(C)c(O)c3[C@@]2(C)C1=O)O/C(=C\c1ccncc1)C4=O`: the pIC50 in [1] is 6.09.
Regarding `CC(=O)C1=C(O)C=C2Oc3c4c(c(C)c(O)c3[C@@]2(C)C1=O)O/C(=C\c1cccnc1)C4=O`, the pIC50 in data set [1] was 6.35.
As for `CC(=O)C1=C(O)C=C2Oc3c4c(c(C)c(O)c3[C@@]2(C)C1=O)O/C(=C\c1sccc1C)C4=O`, the pIC50 in data set [1] was 6.20.
Regarding `CC(=O)C1=C(O)C=C2Oc3c4c(c(C)c(O)c3[C@@]2(C)C1=O)O/C(=C\c1ccccc1)C4=O`, the pIC50 in data set [1] was 6.14.
Turning to `CC(=O)C1=C(O)C=C2Oc3c4c(c(C)c(O)c3[C@@]2(C)C1=O)O/C(=C\c1ccc(C)s1)C4=O`, in data set [1], the pIC50 is 6.08.
As to `CC(=O)C1=C(O)C=C2Oc3c4c(c(C)c(O)c3[C@@]2(C)C1=O)O/C(=C\c1ccccn1)C4=O`, the pIC50 in data set [1] was 6.07.
Take `CC(=O)C1=C(O)C=C2Oc3c4c(c(C)c(O)c3[C@@]2(C)C1=O)O/C(=C\c1ccc(Cl)cc1)C4=O`: the pIC50 in [1] is 5.91.
Turning to `CC(=O)C1=C(O)C=C2Oc3c4c(c(C)c(O)c3[C@@]2(C)C1=O)O/C(=C\c1ccc(O)cc1)C4=O`, in [1], the pIC50 is 5.80.
With `CC(=O)C1=C(O)C=C2Oc3c4c(c(C)c(O)c3[C@@]2(C)C1=O)O/C(=C\c1cc(Br)cc(Br)c1)C4=O`, the pIC50 is 5.40 in data set [7], 6.28 in data set [1] and 6.19 in [8].
`CC(=O)C1=C(O)C=C2Oc3c4c(c(C)c(O)c3[C@@]2(C)C1=O)O/C(=C\c1cc(Br)cs1)C4=O`: in data set [1], the pIC50 is 6.22.
For `CC(=O)C1=C(O)C=C2Oc3c4c(c(C)c(O)c3[C@@]2(C)C1=O)O/C(=C\c1ccc(Br)s1)C4=O`, in the data set on A549 [2], the CC50 came out at 0.047 µM. Further, the selectivity ratio came out at 249 with Tdp1 [3] and 138 with Tdp1 [6]. Also, the CC50 at 72 h in data set [4] amounted to 8.7 µM; in data set [5], 15.7 µM. The negative-log IC50 (pIC50) in data set [1] is 7.20. The “fold change (FC)” value was 2 in the data set on A549 [9] and 2 to 4 in the data set on HEK293.
On to `CC(=O)C1=C(O)C=C2Oc3c4c(c(C)c(O)c3[C@@]2(C)C1=O)O/C(=C\c1ccc(F)cc1)C4=O`, for which, in data set [1], the pIC50 is 6.01.
For `CC(=O)C1=C(O)C=C2Oc3c4c(c(C)c(O)c3[C@@]2(C)C1=O)O/C(=C\c1ccc[nH]1)C4=O`, the pIC50 in data set [1] was 5.44.
As to `CC(=O)C1=C(O)C=C2Oc3c4c(c(C)c(O)c3[C@]2(C)C1=O)O/C(=C\c1ccc(Br)s1)C4=O`, in [1], the pIC50 is 7.09.
Regarding `COc1ccc(/C=C2\Oc3c(C)c(O)c4c(c3C2=O)OC2=CC(O)=C(C(C)=O)C(=O)[C@@]24C)cc1`, the CC50 in the data set with A549 [2] came out at 0.09 µM. Moreover, the selectivity ratio with Tdp1 [3] was 46.5; with Tdp1 [6], 24.4. The results for the CC50 at 72 h in data set [4] and in data set [5] were 8.3 µM and 15.8 µM, respectively. For the same molecule, the negative-log IC50 (pIC50) in data set [1] is 6.47.
With `CC(=O)C1=C(O)C=C2Oc3c4c(c(C)c(O)c3[C@@]2(C)C1=O)O/C(=C\c1ccco1)C4=O`, the pIC50 in data set [1] is 5.26.
For `COc1ccc(/C=C2\Oc3c(C)c(O)c4c(c3C2=O)OC2=CC(O)=C(C(C)=O)C(=O)[C@@]24C)cc1OC`, the pIC50 in data set [1] was 5.99.
Take `CC(=O)C1=C(O)C=C2Oc3c4c(c(C)c(O)c3[C@@]2(C)C1=O)O/C(=C\c1ccc(C)o1)C4=O`: the CC50 in the data set on A549 [2] came to 0.04 µM. For the same molecule, the selectivity ratio in the data set on Tdp1 [3] and with Tdp1 [6] was above 300 each time. Also, the CC50 at 72 h in data set [4] and in data set [5] was above 50 µM throughout. Moreover, the pIC50 in [1] was 6.80. For the same molecule, in the data set on A549 [9], the “fold change (FC)” value is recorded as 2.
As to `CC(=O)C1=C(O)C=C2Oc3c4c(c(C)c(O)c3[C@@]2(C)C1=O)O/C(=C\C1CCCCC1)C4=O`, in data set [1], the pIC50 was below 4.82.
As to `CC(=O)C1=C(O)C=C2Oc3c4c(c(C)c(O)c3[C@@]2(C)C1=O)O/C(=C\c1cc(C(C)(C)C)cc(C(C)(C)C)c1O)C4=O`, the cytotoxic concentration (CC50) in the data set with A549 [2] amounted to 0.558 µM. For the same molecule, the CC50 at 72 h amounted to 6.8 µM in [4] and 14.5 µM in data set [5]. Besides, the pIC50 in [1] is 7.60. In addition, in the data set on Tdp1 [6], the selectivity ratio was determined as 272.
Turning to `CC(=O)C1=C(O)C=C2Oc3c4c(c(C)c(O)c3[C@@]2(C)C1=O)O/C(=C\c1ccsc1)C4=O`, the pIC50 in data set [1] is 5.48.
Turning to `CC(=O)C1=C(O)C=C2Oc3c4c(c(C)c(O)c3[C@@]2(C)C1=O)O/C(=C\c1cccs1)C4=O`, in data set [1], the pIC50 was 6.05.
On to `CC(=O)C1=C(O)C=C2Oc3c4c(c(C)c(O)c3[C@@]2(C)C1=O)O/C(=C\c1ccoc1)C4=O`, for which, in data set [1], the pIC50 is 5.17.
For the molecule `CC(=O)C1=C(O)C=C2Oc3c4c(c(C)c(O)c3[C@@]2(C)C1=O)O/C(=C\c1cccc(Br)c1)C4=O`, the CC50 in the data set on A549 [2] is 0.132 µM. The selectivity ratio with Tdp1 [3] is 62.5; in the data set with Tdp1 [6], 49.1. Moreover, the values for the CC50 at 72 h in data set [4] and in data set [5] were 11.4 µM and 14.5 µM, respectively. Also, the pIC50 in data set [1] was 6.63.
Consider `CC(=O)C1=C(O)C=C2Oc3c4c(c(C)c(O)c3[C@]2(C)C1=O)O/C(=C\c1cc(C(C)(C)C)cc(C(C)(C)C)c1O)C4=O`, for which, in data set [1], the pIC50 is 7.19.
`CC(=O)C1=C(O)C=C2Oc3c4c(c(C)c(O)c3[C@@]2(C)C1=O)O/C(=C\c1ccccc1Br)C4=O`: the CC50 in the data set on A549 [2] amounted to 0.048 µM. Further, the selectivity ratio stood at 69.1 with Tdp1 [3] and 19.8 with Tdp1 [6]. The CC50 at 72 h was 4.56 µM in data set [4] and 15.9 µM in data set [5]. For the same molecule, the pIC50 in [1] is 6.64. Further, the “fold change (FC)” value with A549 [9] is on record as 2.
As to `COc1ccc(/C=C2\Oc3c(C)c(O)c4c(c3C2=O)OC2=CC(O)=C(C(C)=O)C(=O)[C@@]24C)c(OC)c1OC`, in the data set with A549 [2], the CC50 came out at 0.048 µM. The selectivity ratio is 58.8 with Tdp1 [3] and 13.5 with Tdp1 [6]. For the same molecule, the values for the CC50 at 72 h in data set [4] and in data set [5] were 4.6 µM and 20 µM, respectively. Further, the pIC50 in data set [1] was 6.47. Moreover, the “fold change (FC)” value in the data set with A549 [9] came out at 2.

The values are drawn from ChEMBL document CHEMBL4229495 (Bioorg Med Chem, 2018).
